Data set [1] relates to CNG channel. Briefly: CNG channel activity in excised patches with PDE inhibitor. It counts as biochemical, rat. Particulars: 100 μM IBMX, data not shown. The essentials: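 Patch clamp on rat olfactory CNG channels expressed from an adenovirus vector. Gigaohm seals were formed, then patches were excised by shearing the cell off the pipette with a liquid jet. Currents were elicited by 250-ms pulses to +50 and −50 mV from a 0 mV holding potential and sampled at five times the filter setting.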

The subject of data set [2] is PDE activity in HEK-293 cells. Briefly: Effects of PDE inhibitors on forskolin-induced Ca2+ influx in HEK-293 cells. It counts as cell-based, human. To be noted: C460W/E583M channels, 1 μM forskolin, IBMX 10 or 100 μM, RO-20-1724 10 μM.
Data set [3] deals with HEK-293 cells. Nature of the data set: Equilibration of PDE inhibitors across the plasma membrane. In kind it is cell-based, human. To be noted: data not shown.
The subject of data set [4] is PDE activity in GH4C1 cells. Briefly: Effect of PDE inhibitors on forskolin-induced Ca2+ influx in GH4C1 cells. In kind it is cell-based, rat. To be noted: Δ61–90/C460W/E583M channels, 10 μM forskolin, 1 μM nimodipine.
Data set [5] relates to high Km PDE. To be noted: high Km PDE in GH3 and GH4C1 cells; ref Gautvik et al. 1982; cited from earlier work.

Turning to `CC(C)Cn1c(=O)n(C)c(=O)c2[nH]cnc21` [IBMX, 3-isobutyl-1-methylxanthine], the “effect on CNG channel activity in excised patches” value in data set [1] is on record as “did not alter CNG channel activity”. In data set [2], the “effect on forskolin-induced Ca2+ influx” value is recorded as “significant forskolin-induced Ca^2+ influx was observed”. The “time to complete equilibration across the plasma membrane” value in data set [3] was below 180 s. In data set [4], the “effect on PDE activity / forskolin-induced Ca2+ influx” value is reported as “significantly inhibited PDE activity”.

As a reminder, the Km is the concentration of substrate that gives half-maximal velocity. `Nc1ncnc2c1ncn2[C@@H]1O[C@@H]2COP(=O)(O)O[C@H]2[C@H]1O` [cAMP]: in data set [5], the Km is 28.6 µM.

These data come from publication PMC2233745 (The Journal of General Physiology, 2001).
